Activity calls are given as the source filed them. The calls are words filed in the database; no cut-off is given here.
Key:
HCT-15 [1] = experiment: Cytotoxicity against human HCT15 cells after 48 hrs by MTT assay; type: functional, cell-based; conditions: HCT-15, 48 h
Procedure, shortened: (§1)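 MTT colorimetric assay. Shikonin and 5-fluorouracil served as reference agents. IC₅₀ obtained by linear regression of each compound's concentration–response curve.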

MGC-803 = experiment: Cytotoxicity against human MGC803 cells after 48 hrs by MTT assay; type: functional, cell-based; conditions: MGC-803, 48 h; procedure, shortened: as §1
Bel-7402 = experiment: Cytotoxicity against human Bel7402 cells after 48 hrs by MTT assay; type: functional, cell-based; conditions: Bel-7402, 48 h; procedure, shortened: as §1
MCF7 = experiment: Cytotoxicity against human MCF7 cells after 48 hrs by MTT assay; type: functional, cell-based; conditions: MCF7, 48 h; procedure, shortened: as §1
[2] = Cytotoxicity against human HSF cells after 48 hrs by MTT assay; type: cell-based; procedure, shortened: as §1
[3] = Induction of NO release in phosphate buffer at pH 7.4 at 0.1 mM measured after 1 hr in presence of N-acetylcysteine by Griess assay; type: functional
Procedure, shortened: (§2)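 Percentage of NO released in vitro measured by Griess assay against a standard curve. Incubation in 0.5 mM N-acetylcysteine, read hourly from 1 to 6 h.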

[4] = Induction of NO release in phosphate buffer at pH 7.4 at 0.1 mM measured after 2 hrs in presence of N-acetylcysteine by Griess assay; type: functional; procedure, shortened: as §2
[5] = Induction of NO release in phosphate buffer at pH 7.4 at 0.1 mM measured after 3 hrs in presence of N-acetylcysteine by Griess assay; type: functional; procedure, shortened: as §2
[6] = Induction of NO release in phosphate buffer at pH 7.4 at 0.1 mM measured after 4 hrs in presence of N-acetylcysteine by Griess assay; type: functional; procedure, shortened: as §2
[7] = Induction of NO release in phosphate buffer at pH 7.4 at 0.1 mM measured after 5 hrs in presence of N-acetylcysteine by Griess assay; type: functional; procedure, shortened: as §2
[8] = Induction of NO release in phosphate buffer at pH 7.4 at 0.1 mM measured after 6 hrs in presence of N-acetylcysteine by Griess assay; type: functional; procedure, shortened: as §2
HCT-15 [9] = experiment: Cell cycle arrest in human HCT15 cells assessed assessed as accumulation at G1 phase at 0.5 uM after 24 hrs by propidium iodide staining-based flow cytometric method (reference value: 36.7%); type: functional
Procedure, shortened: (§3)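 HCT-15 cells seeded in 6-well plates, exposed to 0, 0.5 or 1.0 µM for 24 h, then harvested and stained with propidium iodide. DNA content read by flow cytometry and G1, S and G2/M fractions calculated. Comparison with untreated control by Student's t-test.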

HCT-15 [10] = experiment: Cell cycle arrest in human HCT15 cells assessed assessed as accumulation at G1 phase at 1.0 uM after 24 hrs by propidium iodide staining-based flow cytometric method (reference value: 36.7%); type: functional; procedure, shortened: as §3
HCT-15 [11] = experiment: Cell cycle arrest in human HCT15 cells assessed assessed as accumulation at S phase at 0.5 to 1.0 uM after 24 hrs by propidium iodide staining-based flow cytometric method; type: functional; conditions: in the assay text read “accumulation at G1 phase” for “accumulation at S phase”; procedure, shortened: as §3
HCT-15 [12] = experiment: Cell cycle arrest in human HCT15 cells assessed assessed as accumulation at G2/M phase at 0.5 to 1.0 uM after 24 hrs by propidium iodide staining-based flow cytometric method; type: functional; conditions: in the assay text read “accumulation at G1 phase” for “accumulation at G2/M phase”; procedure, shortened: as §3
HCT-15 [13] = experiment: Induction of apoptosis in human HCT15 cells assessed as nuclear fragmentation up to 1.0 uM after 24 hrs by Hoechst 33342 staining-based fluorescence microscopic method; type: functional, cell-based
Procedure, shortened: (§4)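 HCT-15 cells incubated 24 h at 0, 0.5 or 1.0 µM, then stained with Hoechst 33342. Nuclei examined by fluorescence for fragmentation, chromatin condensation and staining intensity.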

HCT-15 [14] = experiment: Induction of apoptosis in human HCT15 cells assessed as chromatin condensation up to 1.0 uM after 24 hrs by Hoechst 33342 staining-based fluorescence microscopic method; type: functional, cell-based; procedure, shortened: as §4
HCT-15 [15] = experiment: Induction of apoptosis in human HCT15 cells assessed as necrotic cells at 0.5 uM after 24 hrs by Annexin-V-FITC/propidium iodide staining based flow cytometry (reference value: 0.005%); type: functional
HCT-15 [16] = experiment: Induction of apoptosis in human HCT15 cells assessed as late apoptotic cells at 0.5 uM after 24 hrs by Annexin-V-FITC/propidium iodide staining based flow cytometry (reference value: 6.59%); type: functional
HCT-15 [17] = experiment: Induction of apoptosis in human HCT15 cells assessed as early apoptotic cells at 0.5 uM after 24 hrs by Annexin-V-FITC/propidium iodide staining based flow cytometry (reference value: 2.97%); type: functional
HCT-15 [18] = experiment: Induction of apoptosis in human HCT15 cells assessed as viable cells at 0.5 uM after 24 hrs by Annexin-V-FITC/propidium iodide staining based flow cytometry (reference value: 90.4%); type: functional; conditions: HCT-15, 24 h, read-out: Activity
HCT-15 [19] = experiment: Induction of apoptosis in human HCT15 cells assessed as necrotic cells at 1 uM after 24 hrs by Annexin-V-FITC/propidium iodide staining based flow cytometry (reference value: 0.005%); type: functional
HCT-15 [20] = experiment: Induction of apoptosis in human HCT15 cells assessed as late apoptotic cells at 1 uM after 24 hrs by Annexin-V-FITC/propidium iodide staining based flow cytometry (reference value: 6.59%); type: functional
HCT-15 [21] = experiment: Induction of apoptosis in human HCT15 cells assessed as early apoptotic cells at 1 uM after 24 hrs by Annexin-V-FITC/propidium iodide staining based flow cytometry (reference value: 2.97%); type: functional
HCT-15 [22] = experiment: Induction of apoptosis in human HCT15 cells assessed as viable cells at 1 uM after 24 hrs by Annexin-V-FITC/propidium iodide staining based flow cytometry (reference value: 90.4%); type: functional; conditions: HCT-15, 24 h, read-out: Activity
HCT-15 [23] = experiment: Induction of apoptosis in human HCT15 cells assessed as necrotic cells at 2 uM after 24 hrs by Annexin-V-FITC/propidium iodide staining based flow cytometry (reference value: 0.005%); type: functional
HCT-15 [24] = experiment: Induction of apoptosis in human HCT15 cells assessed as late apoptotic cells at 2 uM after 24 hrs by Annexin-V-FITC/propidium iodide staining based flow cytometry (reference value: 6.59%); type: functional
HCT-15 [25] = experiment: Induction of apoptosis in human HCT15 cells assessed as early apoptotic cells at 2 uM after 24 hrs by Annexin-V-FITC/propidium iodide staining based flow cytometry (reference value: 2.97%); type: functional
HCT-15 [26] = experiment: Induction of apoptosis in human HCT15 cells assessed as viable cells at 2 uM after 24 hrs by Annexin-V-FITC/propidium iodide staining based flow cytometry (reference value: 90.4%); type: functional; conditions: HCT-15, 24 h, read-out: Activity
HCT-15 [27] = experiment: Induction of apoptosis in human HCT15 cells after 24 hrs by Annexin-V-FITC/propidium iodide staining based flow cytometry; type: functional, cell-based
HCT-15 [28] = experiment: Induction of apoptosis in human HCT15 cells assessed as increase in Bax protein expression up to 2 uM after 24 hrs by Western blot analysis; type: functional, cell-based
Procedure, shortened: (§5)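 Protein extracted from HCT-15 cells after 24 h at 0, 0.5, 1.0 or 2.0 µM. Bcl-2, Bax and cleaved caspase-3 and -9 immunoblotted, band ratios quantified by densitometry. Student's t-test used.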

HCT-15 [29] = experiment: Induction of apoptosis in human HCT15 cells assessed as downregulation of Bcl2 expression at 2 uM after 24 hrs by Western blot analysis; type: functional, cell-based; procedure, shortened: as §5
HCT-15 [30] = experiment: Induction of apoptosis in human HCT15 cells assessed as increase in cleaved caspase-3 levels after 24 hrs by Western blot analysis; type: functional, cell-based; procedure, shortened: as §5
HCT-15 [31] = experiment: Induction of apoptosis in human HCT15 cells assessed as increase in cleaved caspase-9 levels after 24 hrs by Western blot analysis; type: functional, cell-based; procedure, shortened: as §5

## COc1cc(C(=O)SC(CC=C(C)C)c2cc(OC)c3c(c2OC)/C(=N/O)C=C/C3=N\O)cc(OC)c1OC (configuration not stated)
HCT-15 [1]
  IC50: 0.27 µM
MGC-803
  IC50: 0.86 µM
Bel-7402
  IC50: 0.45 µM
MCF7
  IC50: 9.23 µM
[2]
  IC50: > 50 µM
[3]
  Activity: 0.049%
[4]
  Activity: 0.063%
[5]
  Activity: 0.076%
[6]
  Activity: 0.091%
[7]
  Activity: 0.084%
[8]
  Activity: 0.079%
HCT-15 [9]
  Activity: 44.1%
HCT-15 [10]
  Activity: 49.9%
HCT-15 [11]
  Activity: Active
HCT-15 [12]
  Activity: Active
HCT-15 [13]
  Activity: Active
HCT-15 [14]
  Activity: Active
HCT-15 [15]
  Activity: 0.018%
HCT-15 [16]
  Activity: 9.43%
HCT-15 [17]
  Activity: 4.56%
HCT-15 [18]
  viability at 0.5 µM: 86%
HCT-15 [19]
  Activity: 0.021%
HCT-15 [20]
  Activity: 23.7%
HCT-15 [21]
  Activity: 18.3%
HCT-15 [22]
  viability at 1 µM: 58%
HCT-15 [23]
  Activity: 0.088%
HCT-15 [24]
  Activity: 57.3%
HCT-15 [25]
  Activity: 20.1%
HCT-15 [26]
  viability at 2 µM: 22.4%
HCT-15 [27]
  Activity: Dose-dependent effect
HCT-15 [28]
  Activity: Active
HCT-15 [29]
  Activity: Active
HCT-15 [30]
  Activity: Dose-dependent effect
HCT-15 [31]
  Activity: Dose-dependent effect

## COc1ccc(C(=O)SC(CC=C(C)C)c2cc(OC)c3c(c2OC)/C(=N/O)C=C/C3=N\O)cc1 (configuration not stated)
HCT-15 [1]
  IC50: 0.61 µM
MGC-803
  IC50: 0.93 µM
Bel-7402
  IC50: 1.09 µM
MCF7
  IC50: 17.1 µM
[2]
  IC50: > 50 µM
[3]
  Activity: 0.038%
[4]
  Activity: 0.045%
[5]
  Activity: 0.058%
[6]
  Activity: 0.064%
[7]
  Activity: 0.059%
[8]
  Activity: 0.053%

## COc1cc(C(CC=C(C)C)SCCC(C)C)c(OC)c2c1/C(=N/O)C=C/C2=N\O (configuration not stated)
HCT-15 [1]
  IC50: 1.14 µM
MGC-803
  IC50: 3.36 µM
Bel-7402
  IC50: 5.43 µM
MCF7
  IC50: 27.2 µM
[2]
  IC50: > 50 µM
[3]
  Activity: 0.023%
[4]
  Activity: 0.027%
[5]
  Activity: 0.033%
[6]
  Activity: 0.038%
[7]
  Activity: 0.029%
[8]
  Activity: 0.024%

## COc1ccc(C(=O)SC(CC=C(C)C)c2cc(OC)c3c(c2OC)/C(=N/O)C=C/C3=N\O)cc1OC (configuration not stated)
HCT-15 [1]
  IC50: 0.39 µM
MGC-803
  IC50: 1.17 µM
Bel-7402
  IC50: 0.66 µM
MCF7
  IC50: 14.9 µM
[2]
  IC50: > 50 µM
[3]
  Activity: 0.041%
[4]
  Activity: 0.05%
[5]
  Activity: 0.063%
[6]
  Activity: 0.079%
[7]
  Activity: 0.073%
[8]
  Activity: 0.065%

## COc1cc(C(=O)S[C@@H](CC=C(C)C)c2cc(OC)c3c(c2OC)/C(=N/O)C=C/C3=N\O)cc(OC)c1OC
HCT-15 [1]
  IC50: 0.34 µM
MGC-803
  IC50: 0.97 µM
Bel-7402
  IC50: 0.63 µM
MCF7
  IC50: 11.8 µM
[2]
  IC50: > 50 µM

## O=c1[nH]cc(F)c(=O)[nH]1 [FLUOROURACIL]
HCT-15 [1]
  IC50: 7.53 µM
MGC-803
  IC50: > 50 µM
Bel-7402
  IC50: 20.9 µM
MCF7
  IC50: 29 µM
[2]
  IC50: > 50 µM
